Assay outcomes deposited in PubChem by Sanford-Burnham Center for Chemical Genomics.
Hits are enriched below; roughly 2.5% of the tested compounds scored in any of these assays.
SENP7 block – blocks the human protease SENP7; recombinant SENP7, Z-RLRGG-aminoluciferin luminescence, 40 min; inhibition, % at 5 µM; hit rate 1.5% among 330,000; AID 434973;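 active = inhibition above about 50% at the single test dose, limit read from the data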
SENP8 block-1 – blocks the human protease SENP8; hit rate 1.2% among 330,000; inhibition, % at 10 µM; AID 2540; Q96LD8; purified SENP8, Z-RLRGG-aminoluciferin cleavage, luminescence; in the data active = inhibition above about 50%
Target sequence (Q96LD8 whole entry, looked up): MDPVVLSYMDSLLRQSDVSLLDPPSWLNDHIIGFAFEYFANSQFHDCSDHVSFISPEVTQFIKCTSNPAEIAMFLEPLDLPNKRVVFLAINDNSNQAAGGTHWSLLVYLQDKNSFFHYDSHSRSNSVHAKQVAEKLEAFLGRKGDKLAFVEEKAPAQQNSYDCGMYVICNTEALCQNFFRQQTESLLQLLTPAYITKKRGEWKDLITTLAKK
SENP6 block – inhibitors of human SENP6 protease; inhibition, % at 10 µM; Q9GZR1; Recombinant SENP6 catalytic domain, aminoluciferin luminescence; AID 2599; hit rate 1.8% among 330,000;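 active = inhibition above about 50% at the single tested dose, limit read from the data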
SENP8 block-2 – inhibitors of human SENP8 protease. hit rate 0.64% among 360,000. recombinant SENP8, Nedd8 substrate fluorescence. AID 602440. inhibition, % at 20 µM. Q96LD8; in the data active = inhibition mostly above about 40%, no sharp cut-off; inactive = mostly below about 27%
SENP1 inh – SENP1 (human) catalytic domain inhibition; hit rate 0.21% among 360,000; Q9P0U3; inhibition, % at 10 µM; recombinant SENP1 catalytic domain, CyPet-SUMO1-YPet FRET cleavage;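 active = inhibition at least 30% at 10 µM, raw YFP signal under a set limit, fluorescence ratio 0.5 to 1.5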
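Test system: human SENP1 catalytic domain; medium: Tris pH 8 buffer plus EDTA, NaCl, BME, BSA, NP40, catalase; incubation: 50 min reaction at room temperature; technique: FRET, CFP and YFP emission; controls: no-enzyme low control and enzyme-plus-DMSO high control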
Hits are given with their value; . = inactive; / = no result given.

SMILES	SENP7 block	SENP8 block-1	SENP6 block	SENP8 block-2	SENP1 inh
CC1(C)CC(N=C2C([N+](=O)[O-])=CC=C3C2=NC2(CCCCC2)N3O)CC(C)(C)N1	.	.	.	50	.
CCOc1ccc(N2C(=O)c3cccnc3C2=O)cc1	.	.	.	.	.
C/C(=N\NC(=O)c1cc2ccccc2cc1O)c1ccccn1	72	89	95	.	.
N#C/C(=C\c1ccccc1[N+](=O)[O-])c1nc(C2CC2)cs1	.	.	.	.	.
CCOc1ccc(/C=C2\SC(=S)N(NS(=O)(=O)c3ccc(C)cc3)C2=O)cc1OC	.	.	.	43	.
Cc1ccc(NC(=O)CC(C)c2ccccc2)cc1S(=O)(=O)N1CCOCC1 (stereo not given)	.	.	.	.	.
O=C(O)c1ccccc1C1=Nc2ccc(O)cc2Oc2cc(O)ccc21	.	.	.	.	59
Cc1c(C(=O)O/N=C(\N)c2ccccn2)cccc1[N+](=O)[O-]	85	78	79	.	.
O=C(/C=C/NNC(=O)c1ccccc1)c1ccc(Br)cc1	.	.	.	.	.
CC(C)C[C@H]1C(=O)N2CCC[C@H]2[C@]2(O)O[C@](NC(=O)C3C=C4c5cccc6[nH]c(Br)c(c56)C[C@H]4N(C)C3)(C(C)C)C(=O)N12 (stereo not given in full)	.	.	.	.	.
O=C(CCC(=O)Nc1ccccc1)NNC(=O)COc1ccccc1	.	.	.	.	.
O=C(O)c1ccc(-c2ccc(-c3ccccc3)cc2)s1	101	97	99	.	.
CN(C)/C=C1/C(=O)N(c2ccc([N+](=O)[O-])cc2)N=C1c1ccccc1	97	96	101	/	/
CCN1C(=O)C(=CC=CN(C)c2ccccc2)SC1=S	/	/	/	62	.
Cc1c(C(=O)N2CCOCC2)[nH]c2c1C(=O)CC(c1ccc(Cl)cc1)C2 (stereo not given)	.	.	.	.	.
C[C@@]12CCC=C[C@H]1[C@H](c1ccc(C(F)(F)F)cc1)N(Cc1ccccc1)C2=O	.	.	.	.	.
O=C(O)c1ccc(Nc2nc3c(s2)CCCC3)cc1	100	96	99	.	.
Cc1cccc(C)c1OCC(O)CN1CCC(CN2C(=O)c3cccc4cccc(c34)C2=O)CC1 (stereo not given)	.	.	.	.	.
CCOc1ccc(S(=O)(=O)Nc2cc(SCC(=O)O)c(O)c3ccccc23)cc1	/	/	/	46	.
COc1ccc(-c2nc3ccc([N+](=O)[O-])cc3[nH]2)cc1	/	/	/	.	.
O=C(Nc1ncc([N+](=O)[O-])s1)c1cccc([N+](=O)[O-])c1	101	97	96	.	.
CCN(CC)CCNc1ccc(C)c2sc3ccc(O)cc3c(=O)c12	/	/	/	.	39
CN(C)c1ccc(NC2=C(Cl)C(=O)c3ccccc3C2=O)cc1	.	.	.	43	.
c1ccc(-c2nn[nH]n2)cc1	.	.	.	.	.
S=c1cnc2ccccc2[nH]1	.	.	.	.	.
SMILES	SENP7 block	SENP8 block-1	SENP6 block	SENP8 block-2	SENP1 inh
O=C(O)c1cc(N2N=C(C(F)(F)F)/C(=C/C=C/c3ccco3)C2=O)ccc1Cl	/	/	/	.	33
COc1cc2cc(C#N)c(SCC(=O)N3CCOCC3)nc2cc1OC	.	.	.	.	.
O=C(/C=C/Nc1ccccc1F)c1ccc(Br)cc1	/	/	/	.	.
Cc1ccc2c(c1)sc(=NC(=O)C1CC1)n2C	.	.	.	.	.
O=C(Oc1ccc(Br)cc1C(=S)N1CCCCC1)c1cc([N+](=O)[O-])cc([N+](=O)[O-])c1	.	.	.	44	.
Cc1cccc(Nc2nc3c(s2)CCCC3)c1	/	/	/	.	.
CC(=O)NC(c1ccccc1)c1cc([N+](=O)[O-])c2cccnc2c1O (stereo not given)	.	.	.	52	.
CC(=O)NC1=C(C#N)C(c2ccccc2)c2c(ccc3ccccc23)O1 (stereo not given)	.	.	.	.	.
COc1ccc(C2C(=O)N(C3CCCCC3)CC(=O)N2Cc2ccc3c(c2)OCO3)cc1 (stereo not given)	.	.	100	.	.
CC(=O)NC(c1cccs1)c1cc([N+](=O)[O-])c2cccnc2c1O (stereo not given)	/	/	/	45	.
Cc1ccn2cc(-c3ccc(O)c(O)c3)nc2c1	67	56	67	.	.
COc1ccc(NS(=O)(=O)c2cc([N+](=O)[O-])ccc2N/N=C\c2c(C)[nH]c3ccccc23)cc1	.	.	.	47	.
Nc1cc2nc3ccccc3oc-2cc1=O	.	.	.	44	33
Cn1c(/C=C/c2ccc(Cl)cc2)c([N+](=O)[O-])c(=O)n(C)c1=O	.	.	.	.	34
O=C(/C=C/c1ccccc1)NCCSc1ccc(Cl)cc1	.	.	.	40	.
Cc1cc(-n2cnnn2)ccc1C(C)C	.	.	.	.	.
